Source: ChEMBL document CHEMBL1148917, “Dibenzyl bromophenols with diverse dimerization patterns from the brown alga Leathesia nana” (J Nat Prod, 2004)

Test system: BGC-823
Assay: Cytotoxicity against human BGC823 cells after 96 hrs by MTT assay
Format: functional, cell-based
Procedure, shortened: (§1)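 Cells grown in RPMI1640 with 10% FBS, penicillin and streptomycin at 37 °C under humidified 5% CO2; seeded at 1200 cells/well and dosed 24 h later. Five concentrations per compound in DMSO (0.1% final), three parallel wells each. After 96 h exposure, MTT conversion to formazan read at 570 nm; IC50 calculated from the readings.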

In order of falling IC50:
1. COCc1cc(O)c(O)c(Br)c1Cc1cc(O)c(O)c(Br)c1Br  18 µM
2. COCc1c(Br)c(Br)c(O)c(O)c1Cc1cc(O)c(O)c(Br)c1Br  8.8 µM
3. Oc1cc(COCc2cc(O)c(O)c(Br)c2Br)c(Br)c(Br)c1O  8.6 µM
4. CCOCc1cc(O)c(O)c(Br)c1Cc1cc(O)c(O)c(Br)c1Br  4.6 µM
5. Oc1cc(Cc2cc(O)c(O)c(Br)c2Br)c(Br)c(Br)c1O  3.8 µM

Test system: A549
Assay: Cytotoxicity against human A549 cells after 96 hrs by MTT assay
Format: functional, cell-based
Procedure, shortened: as §1

Compared with `Oc1cc(Cc2cc(O)c(O)c(Br)c2Br)c(Br)c(Br)c1O`, `Oc1cc(COCc2cc(O)c(O)c(Br)c2Br)c(Br)c(Br)c1O` is higher in IC50: 1.8 µM for the first, > 19.5 µM for the second.

First: COCc1c(Br)c(Br)c(O)c(O)c1Cc1cc(O)c(O)c(Br)c1Br
Second: COCc1cc(O)c(O)c(Br)c1Cc1cc(O)c(O)c(Br)c1Br
The IC50 of the first is 2.2-fold lower: 2.5 µM for the first, 5.4 µM for the second.

With `CCOCc1cc(O)c(O)c(Br)c1Cc1cc(O)c(O)c(Br)c1Br` the IC50 was > 19 µM.

Test system: MCF7
Assay: Cytotoxicity against human MCF7 cells after 96 hrs by MTT assay
Format: functional, cell-based
Procedure, shortened: as §1

In order of rising IC50:
1. Oc1cc(Cc2cc(O)c(O)c(Br)c2Br)c(Br)c(Br)c1O  2.7 µM
2. COCc1c(Br)c(Br)c(O)c(O)c1Cc1cc(O)c(O)c(Br)c1Br  2.7 µM
3. CCOCc1cc(O)c(O)c(Br)c1Cc1cc(O)c(O)c(Br)c1Br  3.4 µM
4. COCc1cc(O)c(O)c(Br)c1Cc1cc(O)c(O)c(Br)c1Br  4.6 µM
5. Oc1cc(COCc2cc(O)c(O)c(Br)c2Br)c(Br)c(Br)c1O  21.4 µM

Test system: HCT-8
Assay: Cytotoxicity against human HCT8 cells after 96 hrs by MTT assay
Format: functional, cell-based
Procedure, shortened: as §1

First: Oc1cc(Cc2cc(O)c(O)c(Br)c2Br)c(Br)c(Br)c1O
Second: Oc1cc(COCc2cc(O)c(O)c(Br)c2Br)c(Br)c(Br)c1O
The IC50 of the first is 9.4-fold lower: 2.2 µM for the first, 20.7 µM for the second.

First: COCc1c(Br)c(Br)c(O)c(O)c1Cc1cc(O)c(O)c(Br)c1Br
Second: COCc1cc(O)c(O)c(Br)c1Cc1cc(O)c(O)c(Br)c1Br
The IC50 of the first is higher: > 16.8 µM for the first, 5.9 µM for the second.

`CCOCc1cc(O)c(O)c(Br)c1Cc1cc(O)c(O)c(Br)c1Br` gave an IC50 of 2.8 µM.

Test system: Bel-7402
Assay: Cytotoxicity against human Bel7402 cells after 96 hrs by MTT assay
Format: functional, cell-based
Procedure, shortened: as §1

In the case of `Oc1cc(Cc2cc(O)c(O)c(Br)c2Br)c(Br)c(Br)c1O`, the IC50 is reported as > 0.0182 uM/ml.
For `Oc1cc(COCc2cc(O)c(O)c(Br)c2Br)c(Br)c(Br)c1O`, the IC50 was > 0.0019 uM/ml.

In order of falling IC50:
1. COCc1cc(O)c(O)c(Br)c1Cc1cc(O)c(O)c(Br)c1Br  0.0074 uM/ml
2. CCOCc1cc(O)c(O)c(Br)c1Cc1cc(O)c(O)c(Br)c1Br  0.0055 uM/ml
3. COCc1c(Br)c(Br)c(O)c(O)c1Cc1cc(O)c(O)c(Br)c1Br  0.0048 uM/ml
